≈ marks a conversion by molar mass, not a printed value.
Tests used:
[1] = biological target: Human immunodeficiency virus type 1 protease (Human immunodeficiency virus 1, UniProt Q72874); test: Inhibition of purified recombinant HIV-1 protease in a fluorogenic assay
In short: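 Purified recombinant HIV-1 protease, with cleavage of the fluorogenic substrate DABCYL-[…]-Pro-Ile-Val-Gln-EDANS as read-out. Value is the inhibitor concentration giving 50% inhibition of protease activity.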

[2] = Estimated solubility (buffer pH 7.4); assay type: ADME; details: read-out: S
In short: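 Solubility was estimated in pH 7.4 phosphate buffer.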

[3] = system: Human immunodeficiency virus 1; test: In vitro for inhibition of cytopathic effect of HIV-1 3B in MT-4 lymphocytes.; assay type: functional, organism-based
In short: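 MT-4 lymphocytes were infected with HIV-1 3B at an MOI of either 0.001 or 0.032 tissue culture infective dose per cell. EC50 is the concentration preventing 50% of viral cytopathic effect, from a single triplicate assay. No effect means no activity up to 100 μM or up to the cytotoxic concentration.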

MT4 = test: In vitro for cytotoxicity in MT-4 lymphocytes in the absence of HIV infection.; assay type: functional; details: Homo sapiens
In short: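 Uninfected MT-4 lymphocytes were cultured with compound. CC50 is the concentration at which 50% of cells remain viable.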

Compound | IC50 [1] [nM] | solubility [2] [µg/mL] | EC50 [3] [nM] | CC50 (MT4) [nM]
CC(C)[C@H](NC(=O)OCc1cccnc1)C(=O)N[C@@H](Cc1ccccc1)[C@@H](O)[C@H](O)[C@H](Cc1ccccc1)NC(=O)[C@H](NC(=O)OCc1cccnc1)C(C)C | < 1 | 0.5 (≈ 0.65 µM) | – | –
CC(C)[C@H](NC(=O)OCc1ccccn1)C(=O)N[C@@H](Cc1ccccc1)[C@@H](O)[C@@H](O)[C@H](Cc1ccccc1)NC(=O)[C@H](NC(=O)OCc1ccccn1)C(C)C | < 1 | 5.4 (≈ 7.02 µM) | 450 | > 100000
CC(C)[C@H](NC(=O)OCc1ccccc1)C(=O)N[C@@H](Cc1ccccc1)[C@@H](O)[C@H](Cc1ccccc1)NC(=O)[C@H](NC(=O)OCc1ccccc1)C(C)C | – | > 0.03 | – | > 100000
CC(C)[C@H](NC(=O)OCCN1CCOCC1)C(=O)N[C@@H](Cc1ccccc1)C(O)[C@H](Cc1ccccc1)NC(=O)[C@H](NC(=O)OCCN1CCOCC1)C(C)C (stereo not given in full) | 180 | 273 (≈ 349 µM) | – | –
CC(C)[C@H](NC(=O)NCc1ccccn1)C(=O)N[C@@H](Cc1ccccc1)C(O)[C@H](Cc1ccccc1)NC(=O)[C@H](NC(=O)NCc1ccccn1)C(C)C (stereo not given in full) | 10 | 53 (≈ 71.9 µM) | 6100 | > 100000
CC(C)[C@H](NC(=O)N(C)Cc1nccs1)C(=O)N[C@@H](Cc1ccccc1)[C@H](O)[C@H](O)[C@H](Cc1ccccc1)NC(=O)[C@H](NC(=O)N(C)Cc1nccs1)C(C)C | < 1 | 57 (≈ 70.6 µM) | 390 | > 100000
CC(C)[C@H](NC(=O)OCc1ccncc1)C(=O)N[C@@H](Cc1ccccc1)[C@@H](O)[C@@H](O)[C@H](Cc1ccccc1)NC(=O)[C@H](NC(=O)OCc1ccncc1)C(C)C | 1.7 | 55 (≈ 71.5 µM) | 610 | > 100000
CC(C)[C@H](NC(=O)OCC1CCCCN1C)C(=O)N[C@@H](Cc1ccccc1)[C@@H](O)[C@H](Cc1ccccc1)NC(=O)[C@H](NC(=O)OCc1ccccc1)C(C)C (stereo not given in full) | 63 | 19 (≈ 25.1 µM) | – | –
CC(C)[C@H](NC(=O)OCc1ccncc1)C(=O)N[C@@H](Cc1ccccc1)[C@H](O)[C@H](O)[C@H](Cc1ccccc1)NC(=O)[C@H](NC(=O)OCc1ccncc1)C(C)C | 2.3 | 0.62 (≈ 0.806 µM) | 600 | > 100000
CC(C)[C@H](NC(=O)N(C)Cc1ccccn1)C(=O)N[C@@H](Cc1ccccc1)[C@@H](O)[C@@H](O)[C@H](Cc1ccccc1)NC(=O)[C@H](NC(=O)N(C)Cc1ccccn1)C(C)C | 1.66 | 225 (≈ 283 µM) | 1500 | > 100000
CC(C)[C@H](NC(=O)c1cc2ccccc2[nH]1)C(=O)N[C@@H](Cc1ccccc1)[C@@H](O)[C@@H](O)[C@H](Cc1ccccc1)NC(=O)[C@H](NC(=O)c1cc2ccccc2[nH]1)C(C)C | < 1 | – | 70 | 49000
CC(C)[C@H](NC(=O)N(C)Cc1nccs1)C(=O)N[C@@H](Cc1ccccc1)[C@@H](O)[C@@H](O)[C@H](Cc1ccccc1)NC(=O)[C@H](NC(=O)N(C)Cc1nccs1)C(C)C | 1 | 137 (≈ 170 µM) | 1700 | > 100000
CC(C)[C@H](NC(=O)N(C)Cc1cscn1)C(=O)N[C@@H](Cc1ccccc1)[C@H](O)[C@H](O)[C@H](Cc1ccccc1)NC(=O)[C@H](NC(=O)N(C)Cc1cscn1)C(C)C | < 1 | 6.5 (≈ 8.05 µM) | 500 | > 100000
CC(C)[C@H](NC(=O)N(C)Cc1nc2ccccc2[nH]1)C(=O)N[C@@H](Cc1ccccc1)[C@@H](O)[C@@H](O)[C@H](Cc1ccccc1)NC(=O)[C@H](NC(=O)N(C)Cc1nc2ccccc2[nH]1)C(C)C | < 1 | 12 (≈ 13.7 µM) | 5000 | 55000
CC(C)[C@H](NC(=O)N(C)Cc1ccccn1)C(=O)N[C@@H](Cc1ccccc1)[C@H](O)[C@H](O)[C@H](Cc1ccccc1)NC(=O)[C@H](NC(=O)N(C)Cc1ccccn1)C(C)C | < 1 | 3.6 (≈ 4.53 µM) | 170 | > 100000
CC(C)[C@H](NC(=O)OCc1ccccn1)C(=O)N[C@@H](Cc1ccccc1)[C@@H](O)[C@H](Cc1ccccc1)NC(=O)[C@H](NC(=O)OCc1ccccc1)C(C)C | 3 | 0.6 (≈ 0.813 µM) | 2200 | > 100000
CC(C)[C@H](NC(=O)/C=C/c1ccccn1)C(=O)N[C@@H](Cc1ccccc1)[C@@H](O)[C@@H](O)[C@H](Cc1ccccc1)NC(=O)[C@H](NC(=O)/C=C/c1ccccn1)C(C)C | < 1 | 6.8 (≈ 8.94 µM) | 1100 | > 100000
CC(C)[C@H](NC(=O)OCc1ccccc1)C(=O)N[C@@H](Cc1ccccc1)[C@H](O)[C@H](O)[C@H](Cc1ccccc1)NC(=O)[C@H](NC(=O)OCc1ccccc1)C(C)C | < 1 | – | 70 | > 100000
CC(C)[C@H](NC(=O)CCN1CCOCC1)C(=O)N[C@@H](Cc1ccccc1)[C@@H](O)[C@@H](O)[C@H](Cc1ccccc1)NC(=O)[C@H](NC(=O)CCN1CCOCC1)C(C)C | 23 | > 1050 | 53000 | > 100000
CC(C)[C@H](NC(=O)c1ccc2ccccc2n1)C(=O)N[C@@H](Cc1ccccc1)C(O)[C@H](Cc1ccccc1)NC(=O)[C@H](NC(=O)c1ccc2ccccc2n1)C(C)C (stereo not given in full) | 1.6 | 0.23 (≈ 0.295 µM) | 2100 | > 100000
CC(C)[C@H](NC(=O)N(C)Cc1cccnc1)C(=O)N[C@@H](Cc1ccccc1)[C@@H](O)[C@H](O)[C@H](Cc1ccccc1)NC(=O)[C@H](NC(=O)N(C)Cc1cccnc1)C(C)C | < 1 | 153 (≈ 192 µM) | 1700 | > 100000
CC(C)[C@H](NC(=O)N(C)Cc1ccccn1)C(=O)N[C@@H](Cc1ccccc1)[C@H](O)[C@@H](O)[C@H](Cc1ccccc1)NC(=O)[C@H](NC(=O)N(C)Cc1nccs1)C(C)C | < 1 | 10.9 (≈ 13.6 µM) | 220 | > 100000
CC(C)[C@H](NC(=O)N(C)Cc1cccnc1)C(=O)N[C@@H](Cc1ccccc1)[C@@H](O)[C@@H](O)[C@H](Cc1ccccc1)NC(=O)[C@H](NC(=O)N(C)Cc1cccnc1)C(C)C | 1.6 | 338 (≈ 425 µM) | 5700 | > 100000
CC(C)[C@H](NC(=O)OCc1cccnc1)C(=O)N[C@@H](Cc1ccccc1)[C@@H](O)[C@@H](O)[C@H](Cc1ccccc1)NC(=O)[C@H](NC(=O)OCc1cccnc1)C(C)C | < 1 | 31 (≈ 40.3 µM) | 440 | > 100000
CC(C)[C@H](NC(=O)CN1CCOCC1)C(=O)N[C@@H](Cc1ccccc1)[C@@H](O)[C@@H](O)[C@H](Cc1ccccc1)NC(=O)[C@H](NC(=O)CN1CCOCC1)C(C)C | 7.5 | – | – | –
CC(C)[C@H](NC(=O)OCc1ccccc1)C(=O)N[C@@H](Cc1ccccc1)[C@@H](O)[C@H](O)[C@H](Cc1ccccc1)NC(=O)[C@H](NC(=O)OCc1ccccc1)C(C)C | < 1 | – | 90 | > 100000
CC(C)[C@H](NC(=O)c1cc2ccccc2[nH]1)C(=O)N[C@@H](Cc1ccccc1)C(O)[C@H](Cc1ccccc1)NC(=O)[C@H](NC(=O)c1cc2ccccc2[nH]1)C(C)C (stereo not given in full) | 1.2 | – | 8900 | 58000
CC(C)[C@H](NC(=O)OCc1cccnc1)C(=O)N[C@@H](Cc1ccccc1)[C@H](O)[C@H](O)[C@H](Cc1ccccc1)NC(=O)[C@H](NC(=O)OCc1cccnc1)C(C)C | < 1 | 0.41 (≈ 0.533 µM) | – | –

Source: ChEMBL document CHEMBL1126582, “Symmetry-based inhibitors of HIV protease. Structure-activity studies of acylated 2,4-diamino-1,5-diphenyl-3-hydroxypentane and 2,5-diamino-1,6-diphenylhexane-3,4-diol” (J Med Chem, 1993)
